Laboratory results as given in the M2OR odorant receptor database.

System: T1, OR5M3 N3Y A156T
T1 sequence (whole entry): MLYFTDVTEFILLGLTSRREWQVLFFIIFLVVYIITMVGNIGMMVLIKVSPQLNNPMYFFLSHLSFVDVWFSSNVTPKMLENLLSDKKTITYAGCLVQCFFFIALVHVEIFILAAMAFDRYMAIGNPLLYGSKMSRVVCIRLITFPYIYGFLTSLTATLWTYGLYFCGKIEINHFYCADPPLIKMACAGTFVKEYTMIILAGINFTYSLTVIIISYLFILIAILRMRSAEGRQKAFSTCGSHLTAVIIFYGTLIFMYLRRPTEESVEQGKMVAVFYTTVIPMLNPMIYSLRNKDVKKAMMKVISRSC
Settings: stereoisomer not certain
Summary of the method: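 Values were gathered from published papers (main text and supplementary material), with extra details requested from the original authors when needed, and checked for typos and inconsistencies. Each receptor–molecule pair is called responsive (active) if the original authors judged the measured signal statistically different from baseline, and non-responsive (inactive) otherwise. Assay methods varied by source, often transient mammalian cell-line luciferase assays. Recorded details include cell line, G-protein, co-transfected protein and tags.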

Odorant receptor agonist call, inactive:
CC1=C(O)C(=O)C(C)O1 (stereo not drawn), CC1=C(O)C(=O)OC1C (stereo not drawn), CCC1OC(=O)C(O)=C1C (stereo not drawn), CCCC(S)CCOC(C)=O (stereo not drawn), CCCCCCC=CCCC=O, Cc1cnc(C)c(C)n1, CC1=NC(C)C(C)S1 (stereo not drawn), CCC1OC(C)=C(O)C1=O (stereo not drawn)
